{
  "source": "ChEMBL document CHEMBL4513216",
  "about": "“Probing the Open Global Health Chemical Diversity Library for Multistage-Active Starting Points for Next-Generation Antimalarials” (ACS Infect Dis, 2020)",
  "data": [
    {"test": "Toxicity liver stage against HepG2, at 10uM", "assay_type": "cell-based", "set-up": "test concentration 10 uM, cell line HepG2-A16-CD81EGFP", "conditions": "human, HepG2-A16-CD81EGFP cells; read-out: INHIBITION", "method_in_brief": "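Uninfected HepG2-A16-CD81EGFP cells, 3 × 10^3 per well, 1536-well, plated on prespotted compound at 10 μM final, parasite-free screening media added to match infected plates; puromycin 10 μM positive, DMSO 0.5% negative; run in parallel with 48 h PbLuc assay at 37 °C, 5% CO2; viability by CellTiter-Glo luminescence, normalized to controls.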", "units": {"cytotoxicity at 10 µM": "%"}, "values": [
      {"smiles": "Cc1noc([C@@H]2C[C@H](NC(=O)NC(C)C)CN2C)n1", "cytotoxicity at 10 µM": -10.1},
      {"smiles": "COc1ccccc1CN1C[C@@H](F)[C@@H](OCc2nc3ncccc3[nH]2)C1", "cytotoxicity at 10 µM": 6.96},
      {"smiles": "CC(C)CC1CC(=O)Nc2c1cnn2Cc1ccco1", "note": "(stereo unspecified)", "cytotoxicity at 10 µM": -2.75},
      {"smiles": "O=C(Nc1cccnc1)C1CCCN(c2cc(-n3cccn3)ncn2)C1", "note": "(stereo unspecified)", "cytotoxicity at 10 µM": -5.36},
      {"smiles": "c1csc(CN2CCC3(CC2)COCCN3CC2CC2)n1", "cytotoxicity at 10 µM": 5.53},
      {"smiles": "O=C(NC1CC1)C1CCN(c2nc3nc[nH]c(=O)c3s2)CC1", "cytotoxicity at 10 µM": -6.5},
      {"smiles": "COc1ccc(OC)c(CN2CCCCCC2c2cccs2)c1", "note": "(stereo unspecified)", "cytotoxicity at 10 µM": -5},
      {"smiles": "Cc1cccc(NC(=O)Cn2ncc(SCC(N)=O)c(Cl)c2=O)c1C", "cytotoxicity at 10 µM": -15.7},
      {"smiles": "CC(C)CN1CCC2(CCN(Cc3ccoc3)CC2)C1=O", "cytotoxicity at 10 µM": 7.85},
      {"smiles": "CCn1nc(C)c2nc(C(C)C)nc(NCCCn3cccn3)c21", "cytotoxicity at 10 µM": 8.71},
      {"smiles": "CCOc1cc(C(=O)N2CCCC2)cc2occc12", "cytotoxicity at 10 µM": 8.52},
      {"smiles": "Cc1cc(=O)n(CC(=O)NCC2CCCO2)c(-c2ccc(F)cc2)n1", "note": "(stereo unspecified)", "cytotoxicity at 10 µM": -10.8},
      {"smiles": "O=C(Cc1ccccc1)NCc1ccc(-c2ccccc2C(=O)O)cn1", "cytotoxicity at 10 µM": -11.5},
      {"smiles": "Cc1ccnc(C2CCN(C(=O)c3cnn(C)c3)CC2)n1", "cytotoxicity at 10 µM": -4.15},
      {"smiles": "Cc1cccc(CC(=O)N2CCCC(c3n[nH]c4nccnc34)C2)c1", "note": "(stereo unspecified)", "cytotoxicity at 10 µM": -8.52},
      {"smiles": "CN1CCCC(CCCc2cccnc2)(C(N)=O)C1", "note": "(stereo unspecified)", "cytotoxicity at 10 µM": -7.86},
      {"smiles": "Cc1nc(Nc2ccccn2)cc(C2CCCN2Cc2ncc[nH]2)n1", "note": "(stereo unspecified)", "cytotoxicity at 10 µM": -3.11},
      {"smiles": "CC(C)c1nccn1-c1cccc(C2CCCN(S(=O)(=O)N(C)C)C2)n1", "note": "(stereo unspecified)", "cytotoxicity at 10 µM": -3.11},
      {"smiles": "O=C(c1cnccn1)N1CCCC(c2cccc(-n3ccnc3)n2)C1", "note": "(stereo unspecified)", "cytotoxicity at 10 µM": -9.08},
      {"smiles": "O=C(C1CCCCC1)N1CCC2(COc3ncccc3S(=O)(=O)N2)C1", "note": "(stereo unspecified)", "cytotoxicity at 10 µM": 11.3},
      {"smiles": "CC(=O)Nc1nccn1Cc1ccccc1Cl", "cytotoxicity at 10 µM": -8.1},
      {"smiles": "O=C(NCc1nnc2n1CCC2)c1cn(-c2ccccc2Br)nn1", "cytotoxicity at 10 µM": 3.37},
      {"smiles": "COC(C)c1cccc(NCc2cccs2)c1", "note": "(stereo unspecified)", "cytotoxicity at 10 µM": -8.94},
      {"smiles": "CS(=O)(=O)N1CCCC(c2nc(-c3ccccc3)c[nH]2)C1", "note": "(stereo unspecified)", "cytotoxicity at 10 µM": 2.44},
      {"smiles": "Cc1nn(C)c(C)c1C1CCCN1Cc1nnc(C2CC2)n1C", "note": "(stereo unspecified)", "cytotoxicity at 10 µM": 1.76},
      {"smiles": "COc1cc(NC(=O)NCc2nccn2C)ccc1Br", "cytotoxicity at 10 µM": -9.11},
      {"smiles": "O=C(c1ccc(-n2cccn2)nc1)N1CCC(c2ccc(O)cc2)CC1", "cytotoxicity at 10 µM": 11.7},
      {"smiles": "O=C(Cc1cccnc1)N1CCCC(c2cc(C(F)(F)F)[nH]n2)C1", "note": "(stereo unspecified)", "cytotoxicity at 10 µM": -42.6},
      {"smiles": "NC(=O)C(Cc1ccccc1)NS(=O)(=O)Cc1ccccc1F", "note": "(stereo unspecified)", "cytotoxicity at 10 µM": -13},
      {"smiles": "COc1cc(C#N)ccc1OCC(=O)NS(=O)(=O)c1ccccc1", "cytotoxicity at 10 µM": 0.165},
      {"smiles": "CCN1CC(COC(=O)c2cc(C)nn2CC)CC1=O", "note": "(stereo unspecified)", "cytotoxicity at 10 µM": -3.37},
      {"smiles": "COc1cc(C)c(S(=O)(=O)CC(=O)N(C)C2CC2)cc1OC", "cytotoxicity at 10 µM": -3.81},
      {"smiles": "Fc1cc(CNCCn2cccn2)ccc1-n1cncn1", "cytotoxicity at 10 µM": -11.1},
      {"smiles": "Cc1nccn1-c1ccc(C(C)NCc2cc[nH]n2)cc1", "note": "(stereo unspecified)", "cytotoxicity at 10 µM": 5.33},
      {"smiles": "COCCOCCNC(=O)c1ccc(N2CCC(C)=N2)cc1", "cytotoxicity at 10 µM": 7.42},
      {"smiles": "COc1cc(OC)cc(N2CCC(NC(=O)c3ccc[nH]3)CC2)c1", "cytotoxicity at 10 µM": -4.83},
      {"smiles": "Cn1ccc(C(=O)N2CCOC(c3ccccc3)C2)cc1=O", "note": "(stereo unspecified)", "cytotoxicity at 10 µM": -0.944},
      {"smiles": "COC(=O)CN(CC1CCOC1)C1CC1", "note": "(stereo unspecified)", "cytotoxicity at 10 µM": -24.3},
      {"smiles": "CCCn1cc(NC(=O)c2ccncc2)ccc1=O", "cytotoxicity at 10 µM": -8.44},
      {"smiles": "CCC1CCCCN1CCNC(=O)N1CCN(Cc2ccon2)CC1", "note": "(stereo unspecified)", "cytotoxicity at 10 µM": -2.01},
      {"smiles": "O=C(C1CCCc2[nH]ncc21)N1CCCC2(C1)OCCO2", "note": "(stereo unspecified)", "cytotoxicity at 10 µM": -1.26},
      {"smiles": "CC(C)(C)n1ncc2c1CCCC2NCc1ccsc1", "note": "(stereo unspecified)", "cytotoxicity at 10 µM": 3.59},
      {"smiles": "CCCS(=O)(=O)NCc1cccnc1OCc1ccccc1", "cytotoxicity at 10 µM": 13},
      {"smiles": "CCC(=O)N1CCCC1c1ccsc1", "note": "(stereo unspecified)", "cytotoxicity at 10 µM": -6.05},
      {"smiles": "N#Cc1cccc(C(=O)NS(=O)(=O)c2ccc(C#N)c(Cl)c2)c1", "cytotoxicity at 10 µM": -3.54},
      {"smiles": "CCN1CCN(C(=O)NCc2cccc(-c3cnn(C)c3)c2)CC1", "cytotoxicity at 10 µM": -10},
      {"smiles": "Cc1cc(N2CCc3cncnc3C2)n2nc(C(F)(F)F)nc2n1", "cytotoxicity at 10 µM": 6.25},
      {"smiles": "CN1CCN(c2ccccc2NC(=O)c2ccco2)CC1", "cytotoxicity at 10 µM": -5.92},
      {"smiles": "CCN(C)C(=O)CCN(C)Cc1cnc(C)s1", "cytotoxicity at 10 µM": 4.04},
      {"smiles": "CN(C(=O)c1ccc(S(=O)(=O)NC(C)(C)C)cc1)C1(C#N)CCC1", "cytotoxicity at 10 µM": 3.07},
      {"smiles": "c1ccc(C(NCc2nnc(-c3ccco3)o2)C2CCC2)cc1", "note": "(stereo unspecified)", "cytotoxicity at 10 µM": -48.7},
      {"smiles": "O=C1C(N2CCOCC2)CCCN1Cc1cccc(C(F)(F)F)c1", "note": "(stereo unspecified)", "cytotoxicity at 10 µM": 0.174},
      {"smiles": "Cc1noc(-c2cccnc2N(C)Cc2cc(C)on2)n1", "cytotoxicity at 10 µM": -5.1},
      {"smiles": "CCc1noc(CN(CC(=O)N2CCCCC2)c2ccc(C)cc2)n1", "cytotoxicity at 10 µM": -3.24},
      {"smiles": "CC1CCCCN1CCNC(=O)NCc1ccc(C#N)cc1F", "note": "(stereo unspecified)", "cytotoxicity at 10 µM": 0.616},
      {"smiles": "N#CCSCCCN1CCN(C(=O)C2CCCC2)CC1", "cytotoxicity at 10 µM": 5.34}
    ]}
  ]
}
